Assay results taken from ChEMBL document CHEMBL4813940, “Design, synthesis and biological evaluation of novel benzoxaborole derivatives as potent PDE4 inhibitors for topical treatment of atopic dermatitis” (Eur J Med Chem, 2021).
Each block holds one compound with its values, some of them ahead of it.

Key:
[1] = target: T1, 3',5'-cyclic-AMP phosphodiesterase 4B (Homo sapiens, UniProt Q07343); test: Inhibition of PDE4B (unknown origin) assessed as hydrolysis of [3H]-cGMP into [3H]-GMP incubated for 30 mins by scintillation of proximity assay; conditions: in the assay text read “[3H]-cAMP into [3H]-AMP” for “[3H]-cGMP into [3H]-GMP”
Procedure, shortened: (§1)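 Scintillation proximity assay of [3H]-cAMP or [3H]-cGMP hydrolysis to [3H]-AMP or [3H]-GMP. Enzyme was diluted to 1–2 nM in 50 mM Tris pH 7.5, 8.3 mM MgCl2 and 1.7 mM EGTA. Reaction was started by adding enzyme, test solution and radiolabelled substrate, then incubated at 30 °C for 30 min and stopped with SPA beads. Run in duplicate.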

[2] = test system: Mus musculus; test: Antiinflammatory activity against PMA-induced ICR mouse ear oedema model assessed as reduction in ear swelling at 1 mg/ear topically administered and measured after 4 hrs; type: functional
Procedure, shortened: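 Male ICR mice, 8 weeks old. The sample was applied topically to the right ear at 1.0 mg/ear in ethanol before PMA. After 4 h the mice were killed by cervical dislocation and both ears were measured with a micrometer. Oedema was the thickness difference between the ears; inhibition was the percent reduction versus the model group.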

[3] = species: Homo sapiens; test: Selectivity index, ratio of IC50 for PDE1A (unknown origin) to IC50 for PDE4B (unknown origin)
[4] = species: Homo sapiens; test: Selectivity index, ratio of IC50 for PDE1B (unknown origin) to IC50 for PDE4B (unknown origin)
[5] = species: Homo sapiens; test: Selectivity index, ratio of IC50 for PDE1C (unknown origin) to IC50 for PDE4B (unknown origin)
[6] = species: Homo sapiens; test: Selectivity index, ratio of IC50 for PDE2A (unknown origin) to IC50 for PDE4B (unknown origin)
[7] = species: Homo sapiens; test: Selectivity index, ratio of IC50 for PDE3A (unknown origin) to IC50 for PDE4B (unknown origin)
[8] = species: Homo sapiens; test: Selectivity index, ratio of IC50 for PDE3B (unknown origin) to IC50 for PDE4B (unknown origin)
[9] = species: Homo sapiens; test: Selectivity index, ratio of IC50 for PDE5A (unknown origin) to IC50 for PDE4B (unknown origin)
[10] = species: Homo sapiens; test: Selectivity index, ratio of IC50 for PDE7A (unknown origin) to IC50 for PDE4B (unknown origin)
[11] = species: Homo sapiens; test: Selectivity index, ratio of IC50 for PDE10A (unknown origin) to IC50 for PDE4B (unknown origin)
[12] = test system: Mus musculus; test: Antiinflammatory activity against calcipotriol-induced atopic dermatitis mouse model assessed as swelling inhibition by measuring thickness of left ear at 30 mg/kg for 14 days (RVB = 0.26 +/- 0.01 mm); type: functional; conditions: time 14 day
Procedure, shortened: (§2)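 Ointment was applied to the dorsal side of the left ear twice daily (30 mg/kg) for 14 days; the normal group received ethanol. On day 17 the mice were anaesthetized with 10% chloral hydrate and ear thickness was measured with a micrometer. Percent inhibition of the inflammatory reaction was calculated against untreated animals.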

[13] = test system: Mus musculus; test: Antiinflammatory activity against calcipotriol-induced atopic dermatitis mouse model assessed as swelling inhibition by measuring thickness of right ear at 30 mg/kg for 14 days (RVB = 0.55 +/- 0.06 mm); type: functional; conditions: time 14 day; procedure, shortened: as §2
[14] = test system: Mus musculus; test: Antiinflammatory activity against calcipotriol-induced atopic dermatitis mouse model assessed as swelling inhibition at 30 mg/kg for 14 days; type: functional; design: scale not given: the % may be the effect or the level left; conditions: time 14 day; procedure, shortened: as §2
[15] = Phototoxicity in albino guinea pig assessed as skin reaction score at 5 mg/kg topical treatment irradiated with 4.2 mw/cm2 UVA for 40 mins and measured after 24 hrs day of light irradiation by H and E staining based microscopic analysis; type: organism-based, Cavia porcellus; conditions: in vivo, topical_or_ocular
Procedure, shortened: (§3)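 Albino guinea pigs (250–300 g) were randomized into 5 groups. Four 2 cm × 2 cm depilated areas beside the spine were prepared 24 h before dosing, and 0.2 mL of test substance was applied. Animals were restrained and exposed to UVA for 40 min. Erythema, eschar and oedema were scored visually at 1, 24, 48 and 72 h. Skin taken at 72 h was formalin-fixed, H&E-stained and read by a pathologist.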

[16] = Phototoxicity in albino guinea pig assessed as skin reaction score at 10 mg/kg topical treatment irradiated with 4.2 mw/cm2 UVA for 40 mins and measured after 24 hrs day of light irradiation by H and E staining based microscopic analysis; type: organism-based, Cavia porcellus; conditions: in vivo, topical_or_ocular; procedure, shortened: as §3
[17] = Phototoxicity in albino guinea pig assessed as skin reaction score at 24 mg/kg topical treatment irradiated with 4.2 mw/cm2 UVA for 40 mins and measured after 24 hrs day of light irradiation by H and E staining based microscopic analysis; type: organism-based, Cavia porcellus; conditions: in vivo, topical_or_ocular; procedure, shortened: as §3
[18] = Toxicity in Sprague-Dawley rat assessed as systemic toxicity at 700 mg/kg, po for 14 days; type: organism-based; conditions: in vivo, 336 h, time 14 day
Procedure, shortened: (§4)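 Healthy male and female Sprague-Dawley rats, 8-week-old, randomised to three groups of 6 males + 6 females. Vehicle 1% CMC-Na or 400 and 700 mg/kg given by oral gavage once daily for 14 days. Mortality and clinical signs checked daily; body weight on days 0, 7, 14. Isoflurane euthanasia, macroscopic necropsy, weights of liver, kidney, testis, thymus, heart and lung.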

[19] = Toxicity in Sprague-Dawley rat assessed as death at 700 mg/kg, po for 14 days; type: organism-based; conditions: in vivo, 336 h, time 14 day; procedure, shortened: as §4
[20] = Toxicity in Sprague-Dawley rat assessed as liver/brain index at 400 to 700 mg/kg, po for 14 days; type: organism-based; conditions: in vivo, 336 h, dose 400-700 mg/kg, time 14 day
Procedure, shortened: (§5)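 Sprague-Dawley rats, 8 weeks old, 6 male and 6 female per group. Dosed by oral gavage once daily for 14 days with 1% CMC-Na vehicle or 400 and 700 mg/kg. Animals were checked daily for mortality and clinical signs, with body weight recorded on days 0, 7 and 14. Rats were then euthanized under isoflurane, necropsied, and their organs weighed.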

[21] = Toxicity in Sprague-Dawley rat assessed as spleen/brain index at 400 to 700 mg/kg, po for 14 days; type: organism-based; conditions: in vivo, 336 h, dose 400-700 mg/kg, time 14 day; procedure, shortened: as §5
[22] = Toxicity in Sprague-Dawley rat assessed as white blood cell count at 400 to 700 mg/kg, po for 14 days; type: organism-based; conditions: in vivo, 336 h, dose 400-700 mg/kg, time 14 day
[23] = Toxicity in Sprague-Dawley rat assessed as ALT at 400 to 700 mg/kg, po for 14 days; type: organism-based; conditions: in vivo, 336 h, dose 400-700 mg/kg, time 14 day
[24] = Toxicity in Sprague-Dawley rat assessed as AST at 400 to 700 mg/kg, po for 14 days; type: organism-based; conditions: in vivo, 336 h, dose 400-700 mg/kg, time 14 day
[25] = Toxicity in Sprague-Dawley rat assessed as blood pressure at 400 to 700 mg/kg, po for 14 days; type: organism-based; conditions: in vivo, 336 h, dose 400-700 mg/kg, time 14 day
[26] = Toxicity in Sprague-Dawley rat assessed as blood glucose at 400 to 700 mg/kg, po for 14 days; type: organism-based; conditions: in vivo, 336 h, dose 400-700 mg/kg, time 14 day
[27] = Phototoxicity in albino guinea pig assessed as infiltration of inflammatory cells at 10 mg/kg topical treatment irradiated with 4.2 mw/cm2 UVA for 40 mins and measured after 24 hrs day of light irradiation by H and E staining based microscopic analysis; type: organism-based, Cavia porcellus; conditions: in vivo, topical_or_ocular, in the assay text read “72 hrs” for “24 hrs”; procedure, shortened: as §3
[28] = Phototoxicity in albino guinea pig assessed as necrosis at 10 mg/kg topical treatment irradiated with 4.2 mw/cm2 UVA for 40 mins and measured after 24 hrs day of light irradiation by H and E staining based microscopic analysis; type: organism-based, Cavia porcellus; conditions: in vivo, topical_or_ocular, in the assay text read “72 hrs” for “24 hrs”; procedure, shortened: as §3
[29] = target: Dual specificity calcium/calmodulin-dependent 3',5'-cyclic nucleotide phosphodiesterase 1A (Homo sapiens, UniProt P54750); test: Inhibition of PDE1A (unknown origin); procedure, shortened: as §1
[30] = target: Dual specificity calcium/calmodulin-dependent 3',5'-cyclic nucleotide phosphodiesterase 1B (Homo sapiens, UniProt Q01064); test: Inhibition of PDE1B (unknown origin); procedure, shortened: as §1
[31] = target: Dual specificity calcium/calmodulin-dependent 3',5'-cyclic nucleotide phosphodiesterase 1C (Homo sapiens, UniProt Q14123); test: Inhibition of PDE1C (unknown origin)
Procedure, shortened: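 For PDE1A, PDE1B and PDE1C, the reaction buffer was also supplemented with 0.2 mM CaCl2 and […]. Otherwise the same SPA run as the other PDEs: [3H]-nucleotide hydrolysis at 30 °C for 30 min, in duplicate.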

[32] = target: cGMP-dependent 3',5'-cyclic phosphodiesterase (Homo sapiens, UniProt O00408); test: Inhibition of PDE2A (unknown origin); procedure, shortened: as §1
[33] = target: cGMP-inhibited 3',5'-cyclic phosphodiesterase 3A (Homo sapiens, UniProt Q14432); test: Inhibition of PDE3A (unknown origin); procedure, shortened: as §1
[34] = target: cGMP-inhibited 3',5'-cyclic phosphodiesterase 3B (Homo sapiens, UniProt Q13370); test: Inhibition of PDE3B (unknown origin); procedure, shortened: as §1
[35] = target: T1, 3',5'-cyclic-AMP phosphodiesterase 4B; test: Inhibition of PDE4B (unknown origin); procedure, shortened: as §1
[36] = target: cGMP-specific 3',5'-cyclic phosphodiesterase (Homo sapiens, UniProt O76074); test: Inhibition of PDE5A (unknown origin); procedure, shortened: as §1
[37] = target: High affinity 3',5'-cyclic-AMP phosphodiesterase 7A (Homo sapiens, UniProt Q13946); test: Inhibition of PDE7A (unknown origin); procedure, shortened: as §1
[38] = target: cAMP and cAMP-inhibited cGMP 3',5'-cyclic phosphodiesterase 10A (Homo sapiens, UniProt Q9Y233); test: Inhibition of PDE10A (unknown origin); procedure, shortened: as §1

T1 sequence (Q07343 whole entry): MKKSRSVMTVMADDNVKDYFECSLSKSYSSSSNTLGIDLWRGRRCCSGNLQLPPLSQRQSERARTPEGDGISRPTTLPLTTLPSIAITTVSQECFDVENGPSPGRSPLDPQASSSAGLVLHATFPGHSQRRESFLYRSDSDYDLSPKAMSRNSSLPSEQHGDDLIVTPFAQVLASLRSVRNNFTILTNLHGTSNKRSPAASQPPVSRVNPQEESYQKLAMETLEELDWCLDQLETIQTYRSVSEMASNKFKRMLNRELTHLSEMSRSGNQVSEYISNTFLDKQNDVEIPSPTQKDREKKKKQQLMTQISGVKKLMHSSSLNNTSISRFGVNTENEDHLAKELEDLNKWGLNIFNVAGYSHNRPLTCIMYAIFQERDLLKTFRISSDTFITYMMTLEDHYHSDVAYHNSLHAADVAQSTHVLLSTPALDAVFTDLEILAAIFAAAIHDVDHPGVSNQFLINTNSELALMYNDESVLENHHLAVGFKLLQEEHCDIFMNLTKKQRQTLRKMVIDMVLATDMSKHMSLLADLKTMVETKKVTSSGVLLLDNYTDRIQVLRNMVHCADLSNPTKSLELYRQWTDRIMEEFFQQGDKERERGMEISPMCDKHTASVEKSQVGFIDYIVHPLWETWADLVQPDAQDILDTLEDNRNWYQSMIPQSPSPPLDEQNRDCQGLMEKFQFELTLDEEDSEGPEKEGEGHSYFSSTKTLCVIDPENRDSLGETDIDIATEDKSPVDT
cGMP-inhibited 3',5'-cyclic phosphodiesterase 3B, sequence (Q13370 whole entry): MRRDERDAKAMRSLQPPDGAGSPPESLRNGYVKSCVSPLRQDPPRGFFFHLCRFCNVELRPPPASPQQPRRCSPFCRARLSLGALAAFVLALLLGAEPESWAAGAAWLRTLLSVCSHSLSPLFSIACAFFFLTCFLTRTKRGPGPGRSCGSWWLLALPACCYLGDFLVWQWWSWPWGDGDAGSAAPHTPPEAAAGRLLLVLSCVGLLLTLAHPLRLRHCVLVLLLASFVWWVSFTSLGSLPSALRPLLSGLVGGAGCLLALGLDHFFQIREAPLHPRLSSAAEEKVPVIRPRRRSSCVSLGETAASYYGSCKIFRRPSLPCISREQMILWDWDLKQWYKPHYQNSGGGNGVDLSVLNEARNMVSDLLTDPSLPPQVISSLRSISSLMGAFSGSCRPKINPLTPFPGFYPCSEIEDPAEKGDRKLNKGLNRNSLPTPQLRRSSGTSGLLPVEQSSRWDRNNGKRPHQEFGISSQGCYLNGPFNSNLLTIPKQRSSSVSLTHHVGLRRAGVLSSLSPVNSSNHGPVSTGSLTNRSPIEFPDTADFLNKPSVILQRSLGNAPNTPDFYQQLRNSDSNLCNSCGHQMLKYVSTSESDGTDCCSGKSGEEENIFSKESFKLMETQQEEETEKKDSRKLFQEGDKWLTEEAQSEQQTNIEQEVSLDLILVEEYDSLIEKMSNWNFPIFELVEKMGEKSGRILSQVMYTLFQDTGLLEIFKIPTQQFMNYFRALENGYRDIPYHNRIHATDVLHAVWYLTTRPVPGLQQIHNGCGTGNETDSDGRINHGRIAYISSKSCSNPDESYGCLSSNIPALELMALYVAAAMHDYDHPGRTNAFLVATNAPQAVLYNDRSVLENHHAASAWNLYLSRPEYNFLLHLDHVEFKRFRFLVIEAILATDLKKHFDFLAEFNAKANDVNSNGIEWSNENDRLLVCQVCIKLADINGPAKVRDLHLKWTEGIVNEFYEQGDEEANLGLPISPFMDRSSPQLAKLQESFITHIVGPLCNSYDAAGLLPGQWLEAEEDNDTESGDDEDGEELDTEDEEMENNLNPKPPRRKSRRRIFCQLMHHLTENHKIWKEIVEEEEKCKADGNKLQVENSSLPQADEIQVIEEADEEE
Dual specificity calcium/calmodulin-dependent 3',5'-cyclic nucleotide phosphodiesterase 1C, sequence (Q14123 whole entry): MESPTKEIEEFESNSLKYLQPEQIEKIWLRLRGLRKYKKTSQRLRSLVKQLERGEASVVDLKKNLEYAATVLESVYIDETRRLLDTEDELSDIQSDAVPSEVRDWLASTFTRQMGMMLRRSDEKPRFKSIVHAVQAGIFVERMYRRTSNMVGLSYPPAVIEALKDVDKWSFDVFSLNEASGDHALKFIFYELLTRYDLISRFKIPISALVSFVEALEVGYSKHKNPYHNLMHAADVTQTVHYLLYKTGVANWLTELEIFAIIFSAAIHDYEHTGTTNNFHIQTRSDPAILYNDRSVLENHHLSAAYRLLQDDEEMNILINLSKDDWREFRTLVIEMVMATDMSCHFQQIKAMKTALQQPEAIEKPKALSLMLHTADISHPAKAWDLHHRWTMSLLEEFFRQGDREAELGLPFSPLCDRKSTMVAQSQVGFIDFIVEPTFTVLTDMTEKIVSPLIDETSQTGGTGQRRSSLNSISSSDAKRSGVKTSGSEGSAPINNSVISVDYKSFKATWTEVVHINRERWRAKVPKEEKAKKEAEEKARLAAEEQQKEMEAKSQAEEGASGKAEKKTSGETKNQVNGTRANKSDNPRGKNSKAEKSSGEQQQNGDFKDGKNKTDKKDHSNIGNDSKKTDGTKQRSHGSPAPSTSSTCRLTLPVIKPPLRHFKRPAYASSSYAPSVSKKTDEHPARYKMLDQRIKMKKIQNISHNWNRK
High affinity 3',5'-cyclic-AMP phosphodiesterase 7A, sequence (Q13946 whole entry): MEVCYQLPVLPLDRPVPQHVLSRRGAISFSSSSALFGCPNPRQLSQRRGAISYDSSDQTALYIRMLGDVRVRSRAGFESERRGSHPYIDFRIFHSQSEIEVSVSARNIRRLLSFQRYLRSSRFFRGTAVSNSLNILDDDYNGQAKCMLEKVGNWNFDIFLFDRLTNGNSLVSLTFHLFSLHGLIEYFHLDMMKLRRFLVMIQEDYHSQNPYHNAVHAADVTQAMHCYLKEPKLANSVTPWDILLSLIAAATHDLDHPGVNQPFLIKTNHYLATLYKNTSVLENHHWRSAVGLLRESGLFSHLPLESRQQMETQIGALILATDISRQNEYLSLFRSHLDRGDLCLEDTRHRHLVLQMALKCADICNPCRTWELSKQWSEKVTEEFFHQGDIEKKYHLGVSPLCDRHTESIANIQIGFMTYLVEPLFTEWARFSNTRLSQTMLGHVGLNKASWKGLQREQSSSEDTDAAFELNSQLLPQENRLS
cGMP-inhibited 3',5'-cyclic phosphodiesterase 3A, sequence (Q14432 whole entry): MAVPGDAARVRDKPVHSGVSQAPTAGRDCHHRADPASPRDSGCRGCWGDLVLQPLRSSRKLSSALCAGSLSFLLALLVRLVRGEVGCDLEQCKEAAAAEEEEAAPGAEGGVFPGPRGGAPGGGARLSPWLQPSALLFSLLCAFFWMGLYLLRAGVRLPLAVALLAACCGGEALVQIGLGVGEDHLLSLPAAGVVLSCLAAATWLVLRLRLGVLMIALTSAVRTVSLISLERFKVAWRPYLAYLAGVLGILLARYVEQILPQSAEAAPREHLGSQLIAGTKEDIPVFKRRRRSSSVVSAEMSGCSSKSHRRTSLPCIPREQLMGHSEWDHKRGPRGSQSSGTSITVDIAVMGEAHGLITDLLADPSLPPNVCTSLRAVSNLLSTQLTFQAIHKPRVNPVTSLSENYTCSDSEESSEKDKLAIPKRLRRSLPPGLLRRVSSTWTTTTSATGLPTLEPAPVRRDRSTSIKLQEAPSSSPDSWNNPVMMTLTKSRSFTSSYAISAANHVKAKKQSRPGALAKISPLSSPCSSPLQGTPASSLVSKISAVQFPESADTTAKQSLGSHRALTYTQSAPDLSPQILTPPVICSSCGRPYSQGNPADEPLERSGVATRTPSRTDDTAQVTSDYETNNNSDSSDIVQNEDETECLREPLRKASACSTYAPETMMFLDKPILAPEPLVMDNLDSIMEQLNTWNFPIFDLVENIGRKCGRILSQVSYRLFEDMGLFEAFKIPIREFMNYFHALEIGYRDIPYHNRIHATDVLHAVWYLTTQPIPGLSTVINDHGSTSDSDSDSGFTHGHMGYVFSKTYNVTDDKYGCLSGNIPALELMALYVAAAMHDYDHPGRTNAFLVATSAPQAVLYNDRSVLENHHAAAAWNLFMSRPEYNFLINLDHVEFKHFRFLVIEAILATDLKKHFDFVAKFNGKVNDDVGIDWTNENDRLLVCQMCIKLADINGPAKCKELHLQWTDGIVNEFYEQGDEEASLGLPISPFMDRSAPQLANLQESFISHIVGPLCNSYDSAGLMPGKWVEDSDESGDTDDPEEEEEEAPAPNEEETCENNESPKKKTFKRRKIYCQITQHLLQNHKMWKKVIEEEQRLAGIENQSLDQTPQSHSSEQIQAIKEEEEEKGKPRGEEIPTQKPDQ
Dual specificity calcium/calmodulin-dependent 3',5'-cyclic nucleotide phosphodiesterase 1A, sequence (P54750 whole entry): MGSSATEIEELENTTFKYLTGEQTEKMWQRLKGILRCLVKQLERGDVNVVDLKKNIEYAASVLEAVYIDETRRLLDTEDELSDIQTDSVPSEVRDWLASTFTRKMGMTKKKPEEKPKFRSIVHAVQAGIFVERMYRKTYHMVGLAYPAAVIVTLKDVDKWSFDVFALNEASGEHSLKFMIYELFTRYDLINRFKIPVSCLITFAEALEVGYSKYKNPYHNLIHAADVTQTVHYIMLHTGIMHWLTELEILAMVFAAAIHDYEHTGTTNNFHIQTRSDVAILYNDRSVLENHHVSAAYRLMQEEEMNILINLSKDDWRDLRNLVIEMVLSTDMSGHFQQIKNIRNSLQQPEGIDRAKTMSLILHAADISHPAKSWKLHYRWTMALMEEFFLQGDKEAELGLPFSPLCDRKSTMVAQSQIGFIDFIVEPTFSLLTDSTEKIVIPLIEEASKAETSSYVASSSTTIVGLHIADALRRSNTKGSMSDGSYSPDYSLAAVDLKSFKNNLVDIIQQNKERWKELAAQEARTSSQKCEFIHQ

- IC50 [1]: 6.42 nM
Structure (SMILES): OB1OCc2cc(Oc3ccc4c(C(F)(F)F)cccc4n3)ccc21
- inhibition (INH) [2]: 58.05%

Structure (SMILES): OB1OCc2cc(Oc3ccc4cc(C(F)(F)F)ccc4n3)ccc21
- IC50 [1]: 0.42 nM
- inhibition (INH) [2]: 65.85%
- Ratio IC50 [3]: 154
- Ratio IC50 [4]: 138
- Ratio IC50 [5]: 2060
- Ratio IC50 [6]: 286
- Ratio IC50 [7]: 19400
- Ratio IC50 [8]: 17100
- Ratio IC50 [9]: 1950
- Ratio IC50 [10]: 83
- Ratio IC50 [11]: 10800
- Activity [12]: 0.29 mm
- Activity [13]: 0.32 mm
- Activity [14]: 73.33%
- Activity [15]: Non-Toxic
- Activity [16]: Non-Toxic
- Activity [17]: Non-Toxic
- Activity [18]: Non-Toxic
- Activity [19]: Non-Toxic
- Activity [20]: Non-Toxic
- Activity [21]: Non-Toxic
- Activity [22]: Non-Toxic
- Activity [23]: Non-Toxic
- Activity [24]: Non-Toxic
- Activity [25]: Non-Toxic
- Activity [26]: Non-Toxic
- Activity [27]: Non-Toxic
- Activity [28]: Non-Toxic
- IC50 [29]: 64.7 nM
- IC50 [30]: 58 nM
- IC50 [31]: 866 nM
- IC50 [32]: 120 nM
- IC50 [33]: 8130 nM
- IC50 [34]: 7190 nM
- IC50 [35]: 0.42 nM
- IC50 [36]: 819 nM
- IC50 [37]: 34.7 nM
- IC50 [38]: 4520 nM
